# Reference: PubChem BioAssay AID602271 (Johns Hopkins Ion Channel Center, 2012)
# Active and inactive are the calls of the source.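 The calls were made as follows: active = changes KCNQ2 potassium channel current, up or down, at some tested dose, giving a fitted dose response; inactive = no effect at any dose or no dose response.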
# Target: Potassium voltage-gated channel subfamily KQT member 2 (Rattus norvegicus) (UniProt O88943)
# Assay: rat KCNQ2 channel inhibitors, SAR follow-up, orthogonal assay, automated electrophysiology, CHO cells (AID 602271)
# Conditions: automated patch clamp current
# Summary of the method: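 Assay system: KCNQ2-expressing CHO cells in automated perforated patch clamp; buffer or medium: pH 7.4 external, pH 7.25 K-gluconate internal solution; probe or stimulus: depolarization from -90 mV to +40 mV, 2,000 ms; dosing: multiple compound concentrations per compound; measured by: perforated automated patch clamp current recording; replication: four per concentration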
# Chain of Potassium voltage-gated channel subfamily KQT member 2 (Rattus norvegicus) (O88943 whole entry, looked up): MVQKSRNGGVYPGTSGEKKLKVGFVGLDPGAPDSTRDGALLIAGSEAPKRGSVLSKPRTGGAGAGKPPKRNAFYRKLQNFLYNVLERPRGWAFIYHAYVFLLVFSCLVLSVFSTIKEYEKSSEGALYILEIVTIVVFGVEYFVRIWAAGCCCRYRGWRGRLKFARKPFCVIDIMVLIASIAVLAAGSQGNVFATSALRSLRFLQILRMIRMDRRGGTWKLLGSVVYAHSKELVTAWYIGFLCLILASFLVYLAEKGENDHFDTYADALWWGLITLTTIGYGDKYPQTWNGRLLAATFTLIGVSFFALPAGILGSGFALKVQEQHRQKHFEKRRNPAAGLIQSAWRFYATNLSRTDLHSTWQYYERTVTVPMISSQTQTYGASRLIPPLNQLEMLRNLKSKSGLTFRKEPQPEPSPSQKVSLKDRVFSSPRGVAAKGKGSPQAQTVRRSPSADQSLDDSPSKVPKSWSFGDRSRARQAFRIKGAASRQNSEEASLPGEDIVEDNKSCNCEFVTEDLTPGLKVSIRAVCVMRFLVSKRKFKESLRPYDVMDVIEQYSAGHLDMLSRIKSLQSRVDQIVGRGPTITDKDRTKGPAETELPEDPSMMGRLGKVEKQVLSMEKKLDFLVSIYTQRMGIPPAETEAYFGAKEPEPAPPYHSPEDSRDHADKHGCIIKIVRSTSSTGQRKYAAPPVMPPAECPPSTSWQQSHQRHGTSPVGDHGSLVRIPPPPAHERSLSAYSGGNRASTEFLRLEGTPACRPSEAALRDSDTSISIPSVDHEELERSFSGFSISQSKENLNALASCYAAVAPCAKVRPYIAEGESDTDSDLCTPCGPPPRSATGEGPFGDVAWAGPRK
row,Structure (SMILES),IC50 [µM]
1,O=C(Cc1cccc(Cl)c1)Nc1ccccc1-n1cccc1,12.3
2,CN(C)c1ccccc1NC(=O)Cc1cccc(Cl)c1,27.5
3,O=C(Cc1cccc(Cl)c1)Nc1ccc(Cl)cc1Cl,1.52
4,O=C(Cc1cccc(Cl)c1)Nc1cccc(N2CCCC2)c1,1.02
5,COc1ccc(NC(=O)Cc2cccc(Cl)c2)c(OC)c1,1.24
6,O=C(Cc1cccc(Cl)c1)Nc1ccc(N2CCCC2)cc1,8.66
7,O=C(Cc1cccc(Cl)c1)Nc1ccccc1N1CCCCC1,7.09

# Same assay, conditions: automated patch clamp current, at 30 µM (top of the series)
row,Structure (SMILES),"current change %, negative = inhibition"
1,CCC(C(=O)N(C)c1ccccc1N1CCCC1)c1ccccc1 (configuration not stated),inactive
2,CN(Cc1ccccc1)c1ccccc1NC(=O)Cc1cccc(Cl)c1,inactive
3,O=C(Cc1cccc(Cl)c1)Nc1ccccc1N1CCCCCCC1,inactive
4,O=C(Cc1cccc(Cl)c1)Nc1ccc(F)cc1F,inactive
5,O=C(Cc1cccc(Cl)c1)Nc1cccc2c1OCO2,inactive
6,CCN(C)c1ccccc1NC(=O)Cc1cccc(Cl)c1,inactive
7,CN(C(=O)Cc1ccccc1)c1ccccc1N1CCCC1,inactive
8,O=C(Cc1cccc(Cl)c1)Nc1cccc(F)c1F,inactive
9,O=C(Cc1cccc(Cl)c1)Nc1ccccc1N1CCOCC1,inactive
10,O=C(Cc1cccc(Cl)c1)Nc1ccccc1F,inactive
